Molecules are shown by their SMILES. Activity calls are given as the source filed them. No cut-off for these calls is given here.

For the first data set, the system named is Mus musculus. Description: Toxicity in ICR mouse assessed as clinical signs at 10 mg/kg, ip. The data set is classed as organism-based. Also noted: dose 10 mg/kg, route intraperitoneal. Particulars: in vivo.
As to `Nc1nc(N)c2c(-c3ccccc3)c(-c3ccc(F)cc3)[nH]c2n1`, the Activity result is given as “Non-toxic”.

A further data set concerns Trypanosoma brucei brucei. Put plainly: Antitrypanocidal activity against bloodstream forms of Trypanosoma brucei brucei Lister 427 after 6 hrs by time-kill assay. The data set is classed as functional, organism-based.
Conditions: not given
Turning to `Cc1ccc(C(C[N+](=O)[O-])c2c(N)nc(N)nc2N)cc1` (stereo unspecified), the outcome was inactive.
Take `N#Cc1c[nH]c2nc(N)nc(N3CCSCC3)c12`: the result was inactive.
Consider `N#Cc1c(-c2cccc(C=O)c2)[nH]c2nc(N)nc(N)c12`, for which the result was inactive.
Regarding `Nc1nc(N)c(C(C[N+](=O)[O-])c2ccc(F)cc2)c(=O)[nH]1` (stereo unspecified), the result was inactive.
On the same count and under the same terms, to `Nc1nc(N)c(C(C[N+](=O)[O-])c2ccccc2)c(N)n1` (stereo unspecified) belongs “inactive”.
With `Nc1nc(N)c(C(C[N+](=O)[O-])c2ccc(F)cc2)c(NC2CCCCC2)n1` (stereo unspecified), the result was inactive.
The same measure, in the same setting: then `Nc1nc2[nH]c(-c3ccccc3)c(-c3ccccc3)c2c(=O)[nH]1`, with “inactive”.
As for `CC(C)Oc1nc(N)nc(N)c1C(C[N+](=O)[O-])c1ccc(F)cc1` (stereo unspecified), the outcome was inactive.
Still for that read-out and setting: then `Nc1nc(N)c2c(-c3ccccc3)c(-c3ccccc3)[nH]c2n1`, with “inactive”.
Regarding `COc1nc(N)nc2[nH]cc(C#N)c12`, the outcome was inactive.
On to `CC(C)COc1nc(N)nc(N)c1C(C[N+](=O)[O-])c1ccc(F)cc1` (stereo unspecified), for which the result was inactive.
Same read-out and setting: then `Nc1nc(N)c(C(CCc2ccccc2)C[N+](=O)[O-])c(N)n1` (stereo unspecified), with “inactive”; and `Nc1nc(N)c(C(CCc2ccccc2)C[N+](=O)[O-])c(=O)[nH]1` (stereo unspecified), with “inactive”.
For `Nc1nc(N2CCSCC2)c2cc[nH]c2n1`, the outcome was inactive.
Still for that read-out and setting: to `Nc1nc(N)c(C(C[N+](=O)[O-])c2ccccc2)c(=O)[nH]1` (stereo unspecified) belongs “inactive”.
On to `Nc1nc(N)c(C(C[N+](=O)[O-])c2ccc(F)cc2)c(N)n1` (stereo unspecified), for which the outcome was inactive.
Regarding `Nc1nc2[nH]cc(CCc3ccccc3)c2c(=O)[nH]1`, the result was inactive.
For `N#Cc1c[nH]c2nc(N)nc(N)c12`, the outcome was inactive.
As for `Cc1ccc(C(C[N+](=O)[O-])c2c(N)nc(N)[nH]c2=O)cc1` (stereo unspecified), the result was inactive.
On the same count and under the same terms, to `Nc1nc2[nH]c(-c3ccc(F)cc3)c(-c3ccccc3)c2c(=O)[nH]1` belongs “inactive”; to `Nc1nc(N)c2c(-c3ccccc3)c(-c3ccc(F)cc3)[nH]c2n1`, “inactive”; to `Nc1nc2[nH]c(-c3ccc(CCCN4CCOCC4)cc3)c(-c3ccccc3)c2c(=O)[nH]1`, “inactive”.

The next data set relates to Mus musculus. Put plainly: Toxicity in ICR mouse assessed as fatality at 100 mg/kg, ip. Type of data set: organism-based. Particulars: in vivo. Also noted: dose 100 mg/kg, route intraperitoneal. In short, it runs like this: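 Maximum tolerated dose study in mice at 10, 30 and 100 mg/kg, scoring clinical signs and fatality.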
With `Nc1nc(N)c2c(-c3ccccc3)c(-c3ccc(F)cc3)[nH]c2n1`, the Activity entry was “Toxic”.

The test system of another data set is Mus musculus. Description: Toxicity in ICR mouse assessed as transient clinical signs at 30 mg/kg, ip. Type of data set: organism-based. Details: dose 30 mg/kg, route intraperitoneal. Particulars: in vivo.
For the compound `Nc1nc(N)c2c(-c3ccccc3)c(-c3ccc(F)cc3)[nH]c2n1`, the Activity entry is listed as “Toxic”.

The test system of the next data set is Trypanosoma brucei brucei. Description: Antitrypanocidal activity against Trypanosoma brucei brucei Lister 427 infected in ICR mouse assessed as reduction in parasitemia at 30 mg/kg, ip qd administered 24 hrs post infection for 4 consecutive days. Type of data set: functional, organism-based. Also noted: dose 30 mg/kg.
Conditions: not given
Consider `Nc1nc(N)c2c(-c3ccccc3)c(-c3ccc(F)cc3)[nH]c2n1`, for which the outcome was Active.

Values taken from ChEMBL document CHEMBL3351984, “Structure-based design and synthesis of antiparasitic pyrrolopyrimidines targeting pteridine reductase 1” (J Med Chem, 2014).
